Measured values taken from ChEMBL document CHEMBL1136006, “New PET imaging agent for the serotonin transporter: [(18)F]ACF (2-[(2-amino-4-chloro-5-fluorophenyl)thio]-N,N-dimethyl-benzenmethanamine)” (J Med Chem, 2002).

Assays:
Assay type in all cases: ADME, organism-based
Rattus norvegicus [1] = assay: Effect of pretreatment with (+)-McN5652 with a dose of 2 mg/kg (i.v.) on specific binding of [18F]ACF in rat brain cerebellum; design: dose 2 mg/kg, route intravenous; settings: in vivo, iv
In short: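 Rats pretreated iv with drug (2 mg/kg) or saline 5 min before iv [18F]ACF (50 μCi). Sacrificed 1 h after tracer. Brain regions were dissected, weighed and counted, and % dose/g was calculated against a diluted initial dose. Drug-treated rats were compared with saline controls by ANOVA/Dunnett's test (p<0.05). Three rats per point, average ± SD.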

Rattus norvegicus [2] = species: Rattus norvegicus; assay: Organ distribution of [18F]ACF radiolabeled compound in rat kidney after 120 min; settings: in vivo, 2 h
In short: (§1)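 Rats, three per time point, under ether anesthesia; 30 μCi tracer in 0.2 mL saline injected into femoral vein. Sacrificed by cardiac excision under ether at 2, 30, 60, 120 or 240 min. Organs removed, weighed and counted; % dose/organ calculated against counts of 1% of initial dose counted at the same time. Average of three rats ± SD.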

Rattus norvegicus [3] = species: Rattus norvegicus; assay: Organ distribution of [18F]ACF radiolabeled compound in rat kidney after 30 min; settings: in vivo, 0.5 h; in short: as §1
Rattus norvegicus [4] = species: Rattus norvegicus; assay: Regional brain distribution of [18F]ACF radiolabeled compound in rat hypothalamus after 60 min; settings: in vivo, 1 h
In short: (§2)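 Rats (three per group) under ether anesthesia got 30 μCi tracer in 0.2 mL saline into the femoral vein and were killed by cardiac excision at the stated time. Cortex, striatum, hippocampus, cerebellum, hypothalamus and the rest of brain were dissected, weighed and gamma counted. %dose/g was taken against counts of a diluted initial dose. Regional ratios are each region's %dose/g over cerebellum's. Mean ± SD.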

Rattus norvegicus [5] = species: Rattus norvegicus; assay: Organ distribution of [18F]-ACF radiolabeled compound in rat liver after 60 min; settings: in vivo, 1 h
In short: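 Under ether anesthesia, 30 μCi no-carrier-added tracer in 0.2 mL saline injected into the femoral vein. Rats killed by cardiac excision at the stated time. Organs were removed, weighed and counted; % dose/organ was calculated against counts of a 1% initial-dose standard. Three rats per time, average ± SD.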

Rattus norvegicus [6] = species: Rattus norvegicus; assay: Regional brain distribution of [18F]ACF radiolabeled compound in rat cerebellum after 60 min; settings: in vivo, 1 h; in short: as §2
Rattus norvegicus [7] = species: Rattus norvegicus; assay: Regional brain distribution of [18F]-ACF radiolabeled compound in rat cortex after 2 min; settings: in vivo; in short: as §2
Rattus norvegicus [8] = species: Rattus norvegicus; assay: Organ distribution of [18F]ACF radiolabeled compound in rat heart after 120 min; settings: in vivo, 2 h; in short: as §1
Rattus norvegicus [9] = assay: Ratio of effect of pretreatment with methylphenidate with a dose of 2 mg/kg (i.v.) on specific binding of [18F]ACF in rat brain striatum to that of cerebellum; design: dose 2 mg/kg, route intravenous; settings: in vivo, iv
In short: (§3)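 Rats (three per point) pretreated iv with competing drug at 2 mg/kg or saline (control) 5 min before iv [18F]ACF (50 μCi). At 1 h post tracer, brain regions (cortex, striatum, hippocampus, cerebellum, hypothalamus, remainder) dissected, weighed, counted as % dose/g and expressed as ratio to cerebellum. Average ± SD; ANOVA with Dunnett's test vs saline controls, p < 0.05.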

Rattus norvegicus [10] = species: Rattus norvegicus; assay: Ratio of regional brain distribution of [18F]-ACF radiolabeled compound in rat remainder to that of cerebellum after 240 min; settings: in vivo, 4 h; in short: as §2
Rattus norvegicus [11] = species: Rattus norvegicus; assay: Ratio of regional brain distribution of [18F]-ACF radiolabeled compound in rat striatum to that of cerebellum after 240 min; settings: in vivo, 4 h; in short: as §2
Rattus norvegicus [12] = assay: Ratio of effect of pretreatment with (+)-McN5652 with a dose of 2 mg/kg (i.v.) on specific binding of [18F]ACF in rat brain cortex to that of cerebellum; design: dose 2 mg/kg, route intravenous; settings: in vivo, iv; in short: as §3
Rattus norvegicus [13] = assay: Ratio of effect of pretreatment with methylphenidate with a dose of 2 mg/kg (i.v.) on specific binding of [18F]ACF in rat brain cortex to that of cerebellum; design: dose 2 mg/kg, route intravenous; settings: in vivo, iv; in short: as §3
Rattus norvegicus [14] = species: Rattus norvegicus; assay: Ratio of regional brain distribution of [18F]ACF radiolabeled compound in rat striatum to that of cerebellum after 60 min; settings: in vivo, 1 h; in short: as §2

CN(C)Cc1ccccc1Sc1cc(F)c(Cl)cc1N
Dose/g (Rattus norvegicus [1]): 0.17%
Dose/g (Rattus norvegicus [2]): 0.78 % dose/organ
Dose/g (Rattus norvegicus [3]): 2.64 % dose/organ
Dose/g (Rattus norvegicus [4]): 0.54%
Dose/g (Rattus norvegicus [5]): 10.3 % dose/organ
Dose/g (Rattus norvegicus [6]): 0.15%
Dose/g (Rattus norvegicus [7]): 2.31%
Dose/g (Rattus norvegicus [8]): 0.06 % dose/organ
Ratio (Rattus norvegicus [9]): 2.75
Ratio (Rattus norvegicus [10]): 1.58
Ratio (Rattus norvegicus [11]): 2.35
Ratio (Rattus norvegicus [12]): 1.43
Ratio (Rattus norvegicus [13]): 2.02
Ratio (Rattus norvegicus [14]): 2.88
